Measurements from ChEMBL document CHEMBL4513216, “Probing the Open Global Health Chemical Diversity Library for Multistage-Active Starting Points for Next-Generation Antimalarials” (ACS Infect Dis, 2020).

Assay: Toxicity liver stage against HepG2, at 10uM
Format: cell-based
Set-up: test concentration 10 uM, cell line HepG2-A16-CD81EGFP
Settings: human, HepG2-A16-CD81EGFP cells; read-out: INHIBITION
Procedure, shortened: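 Uninfected HepG2-A16-CD81EGFP cells, 3 × 10^3 per well, 1536-well, plated on prespotted compound at 10 μM final, parasite-free screening media added to match infected plates; puromycin 10 μM positive, DMSO 0.5% negative; run in parallel with 48 h PbLuc assay at 37 °C, 5% CO2; viability by CellTiter-Glo luminescence, normalized to controls.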

CN(CC(=O)N1CCCC1)C(=O)c1ccccc1Nc1ccccc1
cytotoxicity at 10 µM: 11.3%

CN1C(=O)C2(NC(=O)c3ccccc3O2)c2ccccc21 (stereo not drawn)
cytotoxicity at 10 µM: -7.65%

CC[C@H]1CN2CC[C@H]1C[C@@H]2CNC(=O)Nc1cccc(C(F)(F)F)c1
cytotoxicity at 10 µM: 0.676%

CO[C@@H]1CN(c2ccccc2)S(=O)(=O)[C@@]12CCN(C(C)=O)C2
cytotoxicity at 10 µM: 6.07%

O=C(Cc1csc(-c2cccc(Cl)c2)n1)NCc1cccc(C(=O)O)c1
cytotoxicity at 10 µM: -0.0616%

Cc1nn(C2CCS(=O)(=O)C2)c(O)c1Cc1ccccc1Cl (stereo not drawn)
cytotoxicity at 10 µM: -45.7%

Cc1cc(CN2CCC(CNS(=O)(=O)c3c(C)noc3C)CC2)c(C)o1
cytotoxicity at 10 µM: 5.81%

CCCNC(=O)c1ccc2c(OC)n(C)nc2c1
cytotoxicity at 10 µM: 1.56%

Cc1nn(C)c(C)c1S(=O)(=O)NCC(C)(O)c1ccc2c(c1)OCO2 (stereo not drawn)
cytotoxicity at 10 µM: 1.77%

O=C(CN1CCOCC1)Nc1ccc(C(F)(F)F)cc1Cl
cytotoxicity at 10 µM: 4.72%

Cc1nc(C#N)c(N2CCC(c3nc(-c4ccc(F)cc4)no3)CC2)o1
cytotoxicity at 10 µM: 3.86%

Cc1c(C(=O)O)cnn1-c1ccc(-c2nc(C3CC3)no2)cn1
cytotoxicity at 10 µM: 0.88%

Cc1c(C(=O)N2CCN(c3ccccn3)CC2)n(C)c2ccc(Cl)cc12
cytotoxicity at 10 µM: 3.95%

Cc1noc(C)c1CN1CC[C@H]2OCC[C@@H](C(=O)N3CCCO3)[C@@H]2C1
cytotoxicity at 10 µM: -8.25%

Cc1c(Br)cnn1CC(=O)Nc1ccon1
cytotoxicity at 10 µM: 10.8%

Cc1ccccc1NCc1nc2n(n1)CCCCC2
cytotoxicity at 10 µM: 4.7%

CCNS(=O)(=O)c1ccc2c(c1)c(=O)n(CC)c(=O)n2CC
cytotoxicity at 10 µM: 10.4%

Cc1cc2nc(SCC(=O)N3CCCC3)n(Cc3ccco3)c(O)c-2n1
cytotoxicity at 10 µM: 7.19%

O=C1CCC(=O)c2oc3ccc(Cl)cc3c2N1
cytotoxicity at 10 µM: 7.58%

CN(C)Cc1cnn(-c2ccccc2C(=O)NCCC2CCCN2C)c1 (stereo not drawn)
cytotoxicity at 10 µM: 8.18%

CO[C@@H]1CC[C@@H](NC(=O)c2ccc(OCCN3CCCC3)cc2)[C@H]1O
cytotoxicity at 10 µM: -3.83%

COc1ccccc1C1CCCN1CC(=O)N1CCC(C(N)=O)CC1 (stereo not drawn)
cytotoxicity at 10 µM: -24.8%

Cc1nccn1CC(=O)N1CC(Cc2nccc3ccn(C)c23)C1
cytotoxicity at 10 µM: -23.4%

CCN(CC1CCOC1)C(=O)NCc1nnc2n1CCCCC2 (stereo not drawn)
cytotoxicity at 10 µM: -0.43%

Clc1ccc(N2CCC(OCC3CCCCO3)CC2)nc1 (stereo not drawn)
cytotoxicity at 10 µM: -1.8%

CN(C)CCN(C)C(=O)NC1CCC(Oc2ccccc2C#N)CC1 (stereo not drawn)
cytotoxicity at 10 µM: -21.8%

COc1ccc(-c2nc(CCNc3nnc(C)c(C)c3C#N)co2)cc1
cytotoxicity at 10 µM: -17.2%

CN1CCOC(CNCc2nc(-c3cccnc3)no2)C1 (stereo not drawn)
cytotoxicity at 10 µM: -5.3%

CCOc1ccc(C(=O)NC2CCN(c3ncccn3)CC2)cc1C
cytotoxicity at 10 µM: -10.1%

CC(C(=O)NCc1ccc(F)cc1)N(C)CCN1CCOCC1 (stereo not drawn)
cytotoxicity at 10 µM: 0.247%

Cc1nc(C)c(C(=O)N2CCCc3c(F)ccc(F)c32)o1
cytotoxicity at 10 µM: 7.19%

Cc1cc(C)nc(N2CCc3ccc(OC(F)F)cc3C2)n1
cytotoxicity at 10 µM: 2.68%

CCc1noc(C)c1C(=O)NCc1ccccn1
cytotoxicity at 10 µM: -1%

CC(C)(C)CC(=O)Nc1ncn(CC(=O)NCc2ccccc2)n1
cytotoxicity at 10 µM: -3.38%

Cc1cccc(NC(=O)NCC2(N3CCOCC3)CCSC2)c1 (stereo not drawn)
cytotoxicity at 10 µM: 5.02%

Cc1cnn(CC2CCCN2CC(=O)N(C)Cc2ccsc2)c1 (stereo not drawn)
cytotoxicity at 10 µM: 3.82%

O=C1NCCCCC1Sc1nnc(N2CCCC2)n1C1CC1 (stereo not drawn)
cytotoxicity at 10 µM: 1.4%

COCCN(Cc1ccc(F)cc1Cl)C(=O)c1cc[n+]([O-])cc1
cytotoxicity at 10 µM: 4.75%

Cc1cc(NC(=O)COC(=O)c2ccc(F)cc2Br)n(C)n1
cytotoxicity at 10 µM: 6.03%

CC(NS(C)(=O)=O)c1nc(-c2ccc(Br)cc2)no1 (stereo not drawn)
cytotoxicity at 10 µM: 4.29%

CCN(CC)C(=O)CNC(=O)c1ccc(-c2ccsc2)nc1C
cytotoxicity at 10 µM: 22.9%

CCOC(C)c1noc(CN2CCN(Cc3cccnc3)CC2)n1 (stereo not drawn)
cytotoxicity at 10 µM: -4.55%

Cn1cc(CNCC2(O)CCCCC2)c(-c2cccnc2)n1
cytotoxicity at 10 µM: 14.9%

CC(C)(C)S(=O)(=O)c1ccc(N2CCC(n3ccnc3)CC2)cn1
cytotoxicity at 10 µM: -6.62%

CN(C)C(CNCc1nc(-c2ccsc2)no1)c1cccc(F)c1 (stereo not drawn)
cytotoxicity at 10 µM: 12.9%

COc1cc(-c2noc(C(CC(C)C)N3CCCCC3=O)n2)ccn1 (stereo not drawn)
cytotoxicity at 10 µM: -60.8%

Cc1ccn(-c2ccc(NCc3cccnc3N3CCCCC3)nn2)n1
cytotoxicity at 10 µM: 3.09%

CS(=O)(=O)N1CCOCC12CCN(Cc1ccoc1)CC2
cytotoxicity at 10 µM: 7.81%

CC(C)N(C)Cc1cc(=O)n2c(n1)CN(C(=O)c1ccnnc1)CCC2
cytotoxicity at 10 µM: 2.95%

c1cc(COC[C@@]23CCC[C@@H]2CN(C2CCOCC2)C3)ccn1
cytotoxicity at 10 µM: 8.44%

O=C(c1ncccn1)N1CCC[C@]2(C[C@@H](OCC3CC3)CO2)C1
cytotoxicity at 10 µM: -89.7%

CS(=O)(=O)N[C@@H]1CN(C(=O)c2ccccn2)C[C@@H]2CCCO[C@@H]21
cytotoxicity at 10 µM: -74.8%

Cn1cccc1C(=O)N1Cc2c(CN3CCCCC3)nn(C)c2C1
cytotoxicity at 10 µM: 1.25%

Cc1cccc(-n2cnnc2CCCN2CCOCC2)c1
cytotoxicity at 10 µM: -2.42%

Cn1ccnc1SCCNC1CCN(c2nc3ccccc3s2)CC1
cytotoxicity at 10 µM: 2.05%

NC(=O)Cn1ccnc1C1CCCN(Cc2cccc(Cl)c2F)C1 (stereo not drawn)
cytotoxicity at 10 µM: 7.81%

Cc1nn(C)c2nc(N(Cc3cnn(C)c3)C3CCCCC3)sc12
cytotoxicity at 10 µM: -1.24%

Cc1cnc(N2CCCOC(CN3CCCCC3)C2)nc1 (stereo not drawn)
cytotoxicity at 10 µM: -3.54%

CC(=O)Nc1ccc(CN(C)Cc2snnc2C)cc1
cytotoxicity at 10 µM: -2.17%

Cc1cnc(C)c(N2CCCC(CO)(Cc3cccc(Cl)c3)C2)n1 (stereo not drawn)
cytotoxicity at 10 µM: 7.78%

c1ccc(C2CCCN2Cc2nc(-c3cnccn3)no2)nc1 (stereo not drawn)
cytotoxicity at 10 µM: -0.5%

C[C@@H]1CN(C2(C(=O)N3CC[C@H](O)C3)Cc3ccccc3C2)C[C@H](C)O1
cytotoxicity at 10 µM: -5.19%

CSCc1noc(CN2CCC3(CC2)CC(=O)N(CC=C(C)C)C3)n1
cytotoxicity at 10 µM: -0.589%

CN(CCn1ccc2ccccc21)C(=O)CS(C)(=O)=O
cytotoxicity at 10 µM: -8.14%

N[C@H]1CN(C(=O)c2ccc3[nH]c(=O)c(=O)[nH]c3c2)C[C@@H]1c1ccccc1
cytotoxicity at 10 µM: 2.19%

CC(=O)N1CCN(C[C@H]2CC[C@@H](Cc3ccc4ncccc4c3)O2)CC1
cytotoxicity at 10 µM: -9.14%

CC(C)n1cc(-c2c(C#N)c(N)nc3c2COCC3)cn1
cytotoxicity at 10 µM: 17.2%

CCN1CC(CN(C)Cc2nc(-c3ccc(F)cc3)oc2C)CC1=O (stereo not drawn)
cytotoxicity at 10 µM: -2.22%

CN(C)c1nc2c(c(NCc3cc(O)ncn3)n1)CCCC2
cytotoxicity at 10 µM: -12.4%

COc1ccc(F)c(CN2CCCC(O)(CNCc3ccoc3)C2=O)c1 (stereo not drawn)
cytotoxicity at 10 µM: 10.9%

COC(=O)[C@H]1C[C@@H](O)CCN1S(=O)(=O)c1ccc(F)cc1F
cytotoxicity at 10 µM: -3.01%

CC1(C)CN(C(=O)CC2CCS(=O)(=O)CC2)C[C@]1(C)O
cytotoxicity at 10 µM: 5.91%

Cc1nccn1CCN(C)C(=O)C1CCCN(C2CCOCC2)C1 (stereo not drawn)
cytotoxicity at 10 µM: 0.417%

CC(=O)c1ccc(N2CCC3(CC2)CC(=O)N(C)C3)nc1
cytotoxicity at 10 µM: -1.66%

CCCn1ncc(C(=O)NC2CCN(CC3CCCO3)CC2)c1C (stereo not drawn)
cytotoxicity at 10 µM: -2.43%

CC(C)(NC(=O)C1CCCN(C2CCCC2)C1)c1nnc(N)s1 (stereo not drawn)
cytotoxicity at 10 µM: 3.27%

CC(=O)N1CCCC1c1cc(N2CCN(C3CCCC3)CC2)cc(C)n1 (stereo not drawn)
cytotoxicity at 10 µM: 1.18%

COc1ccc(C(=O)NCCCNc2ccc(C(F)(F)F)cn2)cc1
cytotoxicity at 10 µM: -3.87%

Cc1nc(C)n(CC2CCCN2Cc2cn3ccsc3n2)n1 (stereo not drawn)
cytotoxicity at 10 µM: -10.7%

Cc1nc(C2CCCN(C(=O)c3cc(Cl)c[nH]3)C2)no1 (stereo not drawn)
cytotoxicity at 10 µM: -8.29%

CCn1ccnc1CN(C)CC1CCCN1c1cccnn1 (stereo not drawn)
cytotoxicity at 10 µM: -0.0722%

Cn1nc2c(cc1=O)CN(Cc1nc(C(C)(C)C)no1)CC2
cytotoxicity at 10 µM: -2.86%

CCCc1nc(CN2CCN(CC(O)c3ccccc3)CC2)no1 (stereo not drawn)
cytotoxicity at 10 µM: -2.89%

COCCCNC(=O)CN1CCCC1c1c(C)nn(C)c1Cl (stereo not drawn)
cytotoxicity at 10 µM: 6.69%

CCn1cnnc1CNC(=O)CCC(=O)c1ccc2c(c1)OCCO2
cytotoxicity at 10 µM: -3.59%

CCn1nc(C)c(-c2cncn2Cc2ccccc2CN(C)C)c1C
cytotoxicity at 10 µM: 12.4%

Cn1ccnc1N1CCN(C(=O)Cc2ccccc2)CC1
cytotoxicity at 10 µM: 3.13%

COc1ccc(CN(C)[C@@H]2COC[C@H]2c2ccc(F)cc2)cc1
cytotoxicity at 10 µM: 10.9%

COCCCN(Cc1ccccn1)Cc1ccnn1C1CCCCO1 (stereo not drawn)
cytotoxicity at 10 µM: -2.66%

O=C(O)c1csc(NCCc2ccccc2)n1
cytotoxicity at 10 µM: 0.501%

Cn1ncc2c1C(COCC1CC1)CN(C(=O)c1cscn1)C2 (stereo not drawn)
cytotoxicity at 10 µM: -76%

C1CCN(CCO[C@@H]2CC[C@H]3[C@H]2OCCN3CC2CCOCC2)C1
cytotoxicity at 10 µM: 2.98%

c1cncc(OC[C@@]23CCC[C@@H]2CN(C2CCOCC2)C3)c1
cytotoxicity at 10 µM: -0.0916%

COCC1CC2(CCN(Cc3ccc(OC)cc3)CC2)CN1C(C)C (stereo not drawn)
cytotoxicity at 10 µM: -3.68%

CC1CCN(c2cc(CCC3CCCN3)ncn2)CC1 (stereo not drawn)
cytotoxicity at 10 µM: -14.6%

Cc1noc(C)c1CN1CCO[C@H]2[C@H](Oc3ncccc3F)CC[C@@H]21
cytotoxicity at 10 µM: 2.93%

CN1C(Cn2cccn2)C[C@@H]2CN(Cc3cccnc3)CC[C@@H]21 (stereo partly drawn)
cytotoxicity at 10 µM: 8.01%

O=S(=O)(C1CC1)N1C[C@@H]2CN(Cc3cccs3)CCO[C@@H]2C1
cytotoxicity at 10 µM: -134%

COc1ccc(C[C@H]2CN(C(=O)c3ccncc3)CC[C@@H]2OC)cc1
cytotoxicity at 10 µM: 5.75%

N#Cc1cccc(C(=O)N2CC[C@H]3[C@H]2CCN3CC2CCOCC2)c1
cytotoxicity at 10 µM: -77%

c1ccc(CN2CCc3c(CNc4nccs4)n[nH]c3C2)nc1
cytotoxicity at 10 µM: -7.04%

Cc1ncsc1CN1C[C@@H]2CCCO[C@@H]2[C@H](Nc2ccccn2)C1
cytotoxicity at 10 µM: 2.31%

CC(C)N1CCc2c(CN(C)Cc3ccco3)cncc2C1
cytotoxicity at 10 µM: -2.39%

Cc1ccccc1C(=O)N1CC[C@@H](N(C)C)[C@@H]1Cc1cnn(C)c1
cytotoxicity at 10 µM: -71%

CC(C)N(C)Cc1cnc2n1CCN(C(=O)NC1CCCC1)C2
cytotoxicity at 10 µM: 4.14%

Cc1occc1C(=O)N1CCO[C@H]2[C@H](OCc3cccnc3)CC[C@@H]21
cytotoxicity at 10 µM: 4.84%

CCCn1nccc1NC(=O)CN1CCCC1c1c(C)nn(C)c1C (stereo not drawn)
cytotoxicity at 10 µM: -2.7%

CCCS(=O)(=O)N1C[C@@H]2C[C@H](C(=O)Nc3cccnc3)[C@H](C1)O2
cytotoxicity at 10 µM: -78.8%
